According to the M2OR odorant receptor database:

target: T1, Or1m1 (Mus musculus) (UniProt Q8VFM9); conditions: stereoisomer not certain
T1 sequence (whole entry): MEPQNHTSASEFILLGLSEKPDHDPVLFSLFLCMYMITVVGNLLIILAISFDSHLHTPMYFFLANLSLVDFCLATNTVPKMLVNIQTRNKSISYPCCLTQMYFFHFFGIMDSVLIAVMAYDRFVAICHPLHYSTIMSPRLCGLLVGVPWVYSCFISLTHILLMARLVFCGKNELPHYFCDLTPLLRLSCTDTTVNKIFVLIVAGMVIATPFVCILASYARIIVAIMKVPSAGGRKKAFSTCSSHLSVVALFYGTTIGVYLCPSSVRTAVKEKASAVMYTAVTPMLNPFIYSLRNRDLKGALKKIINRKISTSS
Summary of the method: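 Assay methods differ from source to source, frequently being transient luciferase assays in mammalian cell lines. For each receptor–molecule pair, the label responsive (active) applies when the original authors judged the measured signal statistically different from baseline, and non-responsive (inactive) applies otherwise.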

Odorant receptor agonist call, inactive:
CCCC=O
Cc1ccc(C(C)C)c(O)c1
CC(=O)OCc1ccc2c(c1)OCO2
OCCCCCCCCCO
CCOC(=O)C(C)CC (configuration not stated)
CCCO
CCCC(C)C(=O)OCC (configuration not stated)
OCC=Cc1ccccc1
CC(=O)C1(C)CC2=C(CCCC2(C)C)CC1C (configuration not stated)
Cc1occc1SSc1ccoc1C
CCOC(=O)CC(C)C
C=C(C)C1CCC(C)C(O)C1 (configuration not stated)
CC(C)=CCCC(C)=CCOC(=O)C(C)C
C=CC(=O)CCCCC
CC=C(C)C=O
C=C1C2CCC(C2)C1(C)C (configuration not stated)
CC1(C)CC(=O)CC(=O)C1
CNc1ccccc1C(=O)OC
COC(OC)c1ccccc1
CCC=CCCC=CC=O
CCCCCOC(=O)CC
Cc1ccc(C(C)C)cc1
CC(C)CCN
CSSSC
COc1nccnc1C
CCCCCC(C=O)=Cc1ccccc1
C=CC(=C)CCC=C(C)CCC=C(C)C
CCCCCCC=CC=O
CCCCCCCCCC=CC=O
CCCCCCCCCCOC(C)=O
C1CCOCC1
CCCCCC=CCCC=O
O=C(O)CCCCCCCCC(=O)O
O=C(O)C1CCC1
CCc1occc(=O)c1O
CC=Cc1ccc(OC)cc1
CC(CC=O)CCCC(C)(C)O (configuration not stated)
